Data published in PMC12584159 (Clinical and Translational Science, 2025).
Read-outs that look alike come from different tables or passages of the source.

Assays:
[1] = test system: P‐glycoprotein (P‐gp); conditions: cited from earlier work
[2] = Urinary excretion of atogepant and renal clearance; assay type: in vivo, human; conditions: mean ± SD; for Proportion of administered dose excreted in urine as atogepant (parent drug): LC–MS/MS, urine up to 360 h post‐dose
Method in brief: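 Urine was collected pre-dose and over 0–4, 4–8, 8–12, 12–24 h, then 24-h intervals until discharge criteria or study end, and stored at −20°C. Atogepant was measured by validated LC–MS/MS (1–1000 ng/mL), with BLQ set to zero. Radioactivity was measured by combustion/LSC. Ae0–t, CLR and fraction of dose excreted were computed.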

[3] = test system: organic anion transporting polypeptide (OATP); conditions: cited from earlier work
[4] = Mass balance: total radioactivity recovered in urine and feces; assay type: in vivo, human; conditions: N = 6, mean ± SD; for Proportion of radioactive dose excreted in urine (total radioactivity): through last specimen collection
Method in brief: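 Healthy men received a single oral 50 mg (~200 μCi) ¹⁴C dose in PEG400/Ora-Sweet solution after a ≥10-h fast. Urine was collected in intervals and all feces during confinement; feces were weighed and homogenized. Pre-dose feces set background. Total radioactivity was measured by combustion/LSC, with BLQ (urine <89 dpm/mL, feces <81 dpm/g) set to zero. Collection continued until discharge criteria or Day 29.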

[5] = test system: breast cancer resistance protein (BCRP); conditions: cited from earlier work
[6] = test system: human CGRP receptor; conditions: preclinical studies; cited from earlier work
[7] = single 10–60 mg dose; healthy Japanese and White adults; cited from earlier work
[8] = Safety/tolerability; assay type: in vivo, human; conditions: single 50 mg dose
Method in brief: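 Safety was monitored in all dosed participants after a single 50 mg oral dose, covering AEs (MedDRA 20.1 or newer), physical exam, 12-lead ECG, vital signs, hematology, coagulation, chemistry and urinalysis. ECG and vitals were taken on Day 1; labs and vitals on Day 2. TEAEs were new or worsening AEs within 30 days of dosing.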

[9] = simian chronic toxicology studies; ref internal data; cited from earlier work
[10] = Metabolite profiling in plasma, urine and feces; assay type: in vivo, human; conditions: for Feces %DE (dose excreted): feces 0–312 h [n = 1], 0–120 h [n = 3], 0–96 h [n = 2]; for Urine %DE (dose excreted): urine 0–24 h
Method in brief: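 After a single oral 50 mg ¹⁴C dose, plasma was pooled by Hamilton AUC scheme and extracted with acetonitrile. Urine (0–24 h) was pooled by sample weight, and fecal homogenates with ≥2% dose were acetonitrile-extracted. Profiling used HPLC with radiometric detection and high-resolution MS. Metabolite % was taken from radiochromatogram peak areas. Individual plasma through 312 h was also assayed for M23 by LC–MS/MS.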

[11] = Phase 3, placebo 1.8%, cited from earlier work
[12] = Plasma pharmacokinetics of atogepant; assay type: in vivo, human
Method in brief: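 Fasted healthy men received a single oral 50 mg ¹⁴C dose. Blood was sampled pre-dose to 168 h, then every 72 h until discharge criteria or Day 29. Samples were centrifuged at ≥2500 g for 10 min at ~4°C, and plasma was stored at −70°C. K₂EDTA plasma was assayed by validated LC–MS/MS (1–1000 ng/mL), with BLQ set to zero. Noncompartmental analysis used actual times; ratios were taken to plasma total radioactivity.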

[13] = test system: CYP3A4, CYP2D6; conditions: human liver microsomes; cited from earlier work
[14] = cited from earlier work
[15] = cited from earlier work; remark: listed apart in the source
[16] = first‐generation gepants; cited from earlier work
[17] = plasma, single oral 50 mg, N = 6, mean ± SD

C[C@@H]1[C@H](c2c(F)ccc(F)c2F)C[C@H](NC(=O)c2cnc3c(c2)C[C@@]2(C3)C(=O)Nc3ncccc32)C(=O)N1CC(F)(F)F [Atogepant]
Substrate of P‐gp [1]: substrate
Proportion of administered dose excreted in urine as atogepant (parent drug) ([2]; N = 6): 4.84% ± 1.63%
Proportion of administered dose excreted in urine as atogepant (parent drug) ([2]; N = 6, listed as atogepant): Approximately 5%
Urine excretion, atogepant/total radioactivity ratio ([2]; N = 6): 0.605 ± 0.109
CLR (renal clearance), atogepant ([2]; single oral 50 mg, N = 6): 1.18 ± 0.33 L/h
Urine Ae0–t (total urine atogepant excretion) ([2]; up to 360 h post‐dose): 2.42 ± 0.82 mg
Substrate of OATP [3]: substrate
Proportion of radioactive dose excreted in feces (total radioactivity) ([4]; through last specimen collection (336 h, 14 days)): 81%
Proportion of radioactive dose excreted in urine (total radioactivity) [4]: 8%
Proportion of radioactive dose excreted in urine (total radioactivity) ([4]; listed as atogepant): ~ 8%
Substrate of BCRP [5]: substrate
Affinity, potency and selectivity for the receptor [6]: high affinity, potency, and selectivity
CLR (renal clearance) [7]: 0.9 to 1.5 L/h
Tolerability ([8]; healthy males N = 6): well‐tolerated
ALT or AST elevations ([8]; healthy participants N = 6): no ALT or AST elevations observed
No‐observed‐adverse‐effect level [9]: 300 mg/kg
Disproportionate human metabolites ([10]; comparison of this study to in vivo rat and monkey studies): no disproportionate human metabolites
Feces %DE (dose excreted) ([10]; mean ± SD, ND = not detected or < 1% of dose or AUC0–t, listed as Parent): 42.2 ± 4.2%
Feces %DE (dose excreted) ([10]; mean ± SD, ND = not detected or < 1% of dose or AUC0–t, listed as parent drug): 42%
dose excreted ([10]; human, feces, oral, 50 mg, Share of fecal radioactivity recovery, unabsorbed drug, biliary excretion, and/or intestinal secretion): ~52%
Plasma %AUC0–t (percent of radioactive exposure) ([10]; pooled plasma 0–36 h (0–24 h for one participant), HPLC‐RAD, N = 6, mean ± SD, ND = not detected or < 1% of dose or AUC0–t): 84.7 ± 9.2%
Urine %DE (dose excreted) ([10]; N = 6, mean ± SD, ND = not detected or < 1% of dose or AUC0–t): 5%
Urine %DE (dose excreted) ([10]; N = 6, mean ± SD, ND = not detected or < 1% of dose or AUC0–t, listed as Parent): 5.21 ± 1.69%
Proportion of patients with ALT and AST elevations ≥ 3× upper limit of normal ([11]; atogepant 10 mg/day): 0.9%
Proportion of patients with ALT and AST elevations ≥ 3× upper limit of normal ([11]; atogepant 30 mg/day): 0.9%
Proportion of patients with ALT and AST elevations ≥ 3× upper limit of normal ([11]; atogepant 60 mg/day): 0.4%
Time after dosing up to which atogepant plasma concentrations were measurable ([12]; LOQ 1 ng/mL): up to 120 h
AUC(0-inf) ([12]; male, human, plasma, po, 50 mg): 2220 ± 966 ng·h/mL
AUC(0-t) ([12]; male, human, plasma, po, 50 mg): 2180 ± 960 ng·h/mL
Cmax ([12]; male, human, plasma, po, 50 mg): 367 ± 189 ng/mL
half-life ([12]; male, human, plasma, po, 50 mg): 18.5 ± 11.9 h
AUC0–t, atogepant/total radioactivity ratio [12, 17]: 0.776 ± 0.167
AUC0–∞, atogepant/total radioactivity ratio [12, 17]: 0.728 ± 0.172
C max, atogepant/total radioactivity ratio [12, 17]: 0.997 ± 0.286
AUC0–∞, atogepant/total radioactivity ratio ([12]; plasma, single oral 50 mg, N = 6, mean ± SD, listed as atogepant): ~ 0.75
T max, atogepant ([12]; plasma, single oral 50 mg, N = 6, median (range)): 1 (0.98–2.98) hours
Enzymes metabolizing atogepant [13]: predominantly metabolized via CYP3A4 with minor involvement of CYP2D6
Effect of quinidine (strong P‐gp inhibitor) on atogepant exposure ([14]; clinical DDI study): no clinically relevant increase in atogepant exposure
Effect of co‐administration on atogepant exposure ([14]; multiple‐dose rifampin (strong CYP3A4 and P‐gp inducer)): significantly decreased atogepant exposure
Effect of co‐administration on atogepant exposure ([14]; single‐dose rifampin (OATP inhibitor), healthy participants): significantly increased atogepant exposure
Accumulation with daily dosing [15]: does not accumulate with daily dosing
Bioavailability, tablet vs. PEG solution dosing [15]: higher with tablet vs. PEG solution dosing

O=C(N[C@@H]1CC[C@@H](c2cccc(F)c2F)CN(CC(F)(F)F)C1=O)N1CCC(n2c(=O)[nH]c3ncccc32)CC1 [telcagepant]
Liver toxicity in clinical trials [16]: liver toxicity concerns

O=C(CN1C(=O)C2(CCCC2)NC[C@H]1c1cc(F)cc(F)c1)Nc1ccc2c(c1)C[C@@]1(C2)C(=O)Nc2ncccc21 [MK‐3207]
Liver toxicity in clinical trials [16]: liver toxicity concerns
